Test results from ChEMBL document CHEMBL2146467, “Generation and exploration of new classes of antitubercular agents: The optimization of oxazolines, oxazoles, thiazolines, thiazoles to imidazo[1,2-a]pyridines and isomeric 5,6-fused scaffolds” (Bioorg Med Chem, 2012).
≈ marks a conversion by molar mass, not a printed value.

Tests used:
[1] = Metabolic stability in Sprague-Dawley rat liver microsomes assessed as compound remaining at 20 uM after 15 mins by LC/MS analysis; format: ADME, Microsome; settings: read-out: Stability
Vero = assay: Cytotoxicity against african green monkey Vero cells after 72 hrs by CellTiter assay; format: cell-based; settings: Chlorocebus sabaeus
[2] = system: Mycobacterium tuberculosis; assay: microbe, parasite or virus in culture; format: functional; settings: H37Rv
[3] = system: Mycobacterium tuberculosis; assay: Antimycobacterial activity against Mycobacterium tuberculosis H37Rv ATCC 27294 culture in GAS media after 7 days by microplate alamar blue assay; format: functional; settings: H37Rv ATCC 27294, 168 h
How it was run: (§1)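 Replicating Mtb H37Rv. The MIC is the concentration that inhibits growth of 90% of organisms. Media by line: GAS is glycerol-alanine-salts. GAST is iron-deficient glycerol-alanine-salts with Tween 80. 7H12 is 7H9 broth base with BSA, casein hydrolysate, catalase and palmitic acid. Values are reported in μM.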

[4] = system: Mycobacterium tuberculosis; assay: Antimycobacterial activity against Mycobacterium tuberculosis H37Rv ATCC 27294 culture in GAST media after 7 days by microplate alamar blue assay; format: functional; settings: H37Rv ATCC 27294, 168 h; how it was run: as §1
[5] = Chemical stability in simulated gastric fluid assessed as compound remaining at 50 uM after 15 mins by LC/MS analysis; format: physicochemical; settings: read-out: Stability
[6] = system: Mycobacterium tuberculosis; assay: Antimycobacterial activity against Mycobacterium tuberculosis H37Rv ATCC 27294 culture in 7H12 media after 7 days by microplate alamar blue assay; format: functional; settings: H37Rv ATCC 27294, 168 h; how it was run: as §1
[7] = system: Mycobacterium tuberculosis; assay: Antimycobacterial activity against drug-sensitive Mycobacterium tuberculosis isolate 2 after 14 days; format: functional; settings: isolate 2, 336 h
[8] = system: Mycobacterium tuberculosis; assay: Antimycobacterial activity against isoniazid-,rifampin-,ethambutol-,kanamycin-,paraaminosalicylic acid-resistant Mycobacterium tuberculosis after 14 days; format: functional; settings: 336 h
Mycobacterium avium = assay: Antimycobacterial activity against Mycobacterium avium; format: functional
Mycobacterium kansasii = assay: Antimycobacterial activity against Mycobacterium kansasii; format: functional
Escherichia coli = assay: Antibacterial activity against Escherichia coli; format: functional
Staphylococcus aureus = assay: Antibacterial activity against Staphylococcus aureus; format: functional
[9] = system: Mycobacterium tuberculosis; assay: Antimycobacterial activity against drug-sensitive Mycobacterium tuberculosis isolate 1 after 14 days; format: functional; settings: isolate 1, 336 h
[10] = system: Mycobacterium tuberculosis; assay: Antimycobacterial activity against isoniazid-,rifampin-,ethambutol-,pyrazinamide-,streptomycin-,kanamycin-,paraaminosalicylic acid-resistant Mycobacterium tuberculosis after 14 days; format: functional; settings: 336 h

SMILES	IC50 (Vero)	MIC90 [2]	MIC90 [3]	MIC90 [4]	MIC90 [6]	also measured
O=C(OCc1ccccc1)[C@@H]1COC(c2ccccc2)=N1	> 128 µM	63 µM (≈ 17.7 µg/mL)	4.9 µM (≈ 1.38 µg/mL)	4.4 µM (≈ 1.24 µg/mL)	16.6 µM (≈ 4.67 µg/mL)	remaining at 0.25 h, 20 µM [1]: 2.8%; remaining at 0.25 h, 50 µM [5]: 1.7%
O=C(OCc1ccccc1)c1coc(-c2ccccc2)n1		37 µM (≈ 10.3 µg/mL)	5.7 µM (≈ 1.59 µg/mL)	0.49 µM (≈ 0.137 µg/mL)	3.9 µM (≈ 1.09 µg/mL)	remaining at 0.25 h, 20 µM [1]: 2.7%; MIC90 [7]: 2.2 µM (≈ 0.614 µg/mL); MIC90 [8]: 1.1 µM (≈ 0.307 µg/mL); remaining at 0.25 h, 50 µM [5]: 1.8%
CCOC(=O)c1nc(-c2ccccc2)sc1C(C)=O			63 µM (≈ 17.3 µg/mL)	124 µM (≈ 34.1 µg/mL)		
Cc1ccn2c(C(=O)NCc3ccccc3)c(C)nc2c1	> 128 µM	54 µM (≈ 15.1 µg/mL)	0.7 µM (≈ 0.196 µg/mL)	2 µM (≈ 0.559 µg/mL)	2.3 µM (≈ 0.642 µg/mL)	remaining at 0.25 h, 20 µM [1]: 90%; MIC (Mycobacterium avium): 1.3 µM (≈ 0.363 µg/mL); MIC (Mycobacterium kansasii): 1.3 µM (≈ 0.363 µg/mL); MIC (Escherichia coli): > 50 µM; remaining at 0.25 h, 50 µM [5]: 100%; MIC (Staphylococcus aureus): > 50 µM
O=C(NCc1ccccc1)c1coc(-c2ccccc2)n1			> 65 µM	59 µM (≈ 16.4 µg/mL)	> 40 µM	
O=C(OCc1ccccc1)[C@@H]1CSC(c2ccccc2)=N1	> 128 µM		12.9 µM (≈ 3.84 µg/mL)	3.5 µM (≈ 1.04 µg/mL)	11.6 µM (≈ 3.45 µg/mL)	
O=C(OCc1ccccc1)c1csc(-c2ccccc2)n1	> 128 µM		6 µM (≈ 1.77 µg/mL)	6.2 µM (≈ 1.83 µg/mL)	7.2 µM (≈ 2.13 µg/mL)	MIC90 [7]: 8.5 µM (≈ 2.51 µg/mL); MIC90 [8]: 4.2 µM (≈ 1.24 µg/mL)
O=C(OCc1ccccc1)c1cc(-c2ccccc2)[nH]n1	> 128 µM		3.5 µM (≈ 0.974 µg/mL)	> 64 µM	> 38 µM	
O=C(OCc1ccccc1)c1cc(-c2ccccc2)on1	> 50 µM	28 µM (≈ 7.82 µg/mL)	2.2 µM (≈ 0.614 µg/mL)		0.8 µM (≈ 0.223 µg/mL)	
COc1ccc(-c2ccc(C(=O)OCc3ccccc3)cn2)cc1			1.9 µM (≈ 0.607 µg/mL)		9.5 µM (≈ 3.03 µg/mL)	
Cc1ccn2c(C(=O)OCc3ccccc3)c(-c3ccccc3)nc2c1	> 50 µM	21.7 µM (≈ 7.43 µg/mL)	< 0.195 µM		< 0.195 µM	
Cc1ccn2c(C(=O)NCc3ccccc3)c(-c3ccccc3)nc2c1	> 50 µM	> 50 µM	0.6 µM (≈ 0.205 µg/mL)		2.9 µM (≈ 0.99 µg/mL)	
Cc1ccn2c(C(=O)OCc3ccccc3)c(C)nc2c1	> 50 µM	34.8 µM (≈ 9.76 µg/mL)	< 0.195 µM		< 0.195 µM	MIC90 [7]: < 0.04 µM; MIC90 [8]: < 0.04 µM; MIC90 [9]: < 0.04 µM; MIC90 [10]: < 0.04 µM
Cc1nc2ncccn2c1C(=O)OCc1ccccc1	> 50 µM		2.3 µM (≈ 0.615 µg/mL)		4.7 µM (≈ 1.26 µg/mL)	
Cc1cc2nc(C)c(C(=O)OCc3ccccc3)n2c(C)n1	> 50 µM		1.1 µM (≈ 0.325 µg/mL)		5.3 µM (≈ 1.57 µg/mL)	
O=C(Nc1ccccc1)c1coc(-c2ccccc2)n1	> 128 µM	50 µM (≈ 13.2 µg/mL)	11 µM (≈ 2.91 µg/mL)	28 µM (≈ 7.4 µg/mL)		
O=C(NC1CCCCC1)c1csc(-c2ccccc2)n1			15 µM (≈ 4.3 µg/mL)	15 µM (≈ 4.3 µg/mL)		remaining at 0.25 h, 20 µM [1]: 3.3%; remaining at 0.25 h, 50 µM [5]: 3.3%
CCCCCCNC(=O)c1csc(-c2ccccc2)n1			14 µM (≈ 4.04 µg/mL)	60 µM (≈ 17.3 µg/mL)		remaining at 0.25 h, 20 µM [1]: 18.9%; remaining at 0.25 h, 50 µM [5]: 0.1%
CC(C)(C)OC(=O)c1coc(-c2ccccc2)n1			> 64 µM	> 64 µM		remaining at 0.25 h, 20 µM [1]: 42%
CCOC(=O)c1csc(-c2cccc(C(F)(F)F)c2)n1			59 µM (≈ 17.8 µg/mL)	61 µM (≈ 18.4 µg/mL)		
CCOC(=O)c1csc(-c2cccc(Cl)c2Cl)n1			41 µM (≈ 12.4 µg/mL)	39 µM (≈ 11.8 µg/mL)		
CCOC(=O)c1n[nH]c(-c2cccc(C)c2)c1N			> 128 µM	> 128 µM		
CCOC(=O)c1nn(Cc2ccccc2)cc1N			126 µM (≈ 30.9 µg/mL)	> 128 µM		
CCOC(=O)c1cc(-c2ccc([N+](=O)[O-])cc2)[nH]n1			> 128 µM	> 128 µM		
NNC(=O)c1ccncc1 [ISONIAZID]	> 128 µM	> 512 µM	0.22 µM (≈ 0.0302 µg/mL)		0.37 µM (≈ 0.0507 µg/mL)	
O=[N+]([O-])c1cn2c(n1)OC[C@@H](OCc1ccc(OC(F)(F)F)cc1)C2 [PRETOMANID]						MIC90 [7]: > 13.9 µM; MIC90 [8]: 0.45 µM (≈ 0.162 µg/mL); MIC90 [9]: 0.45 µM (≈ 0.162 µg/mL); MIC90 [10]: 0.45 µM (≈ 0.162 µg/mL)
CO[C@H]1/C=C/O[C@@]2(C)Oc3c(C)c(O)c4c(O)c(c(/C=N/N5CCN(C)CC5)c(O)c4c3C2=O)NC(=O)/C(C)=C\C=C\[C@H](C)[C@H](O)[C@@H](C)[C@@H](O)[C@@H](C)[C@H](OC(C)=O)[C@@H]1C [RIFAMPIN]			0.09 µM (≈ 0.0741 µg/mL)	0.2 µM (≈ 0.165 µg/mL)	0.04 µM (≈ 0.0329 µg/mL)	
